ChEMBL document CHEMBL4837231, “Development of peptide epoxyketones as selective immunoproteasome inhibitors” (Eur J Med Chem, 2021)
pIC50: −log10 of the molar value.

What was measured:
[1] = biological target: T1, Proteasome subunit beta type-8 (Homo sapiens, UniProt P28062); experiment: Inhibition of human proteasome subunit beta-5i chymotrypsin like activity using SUC-ANW-AMC as flurogenic substrate preincubated for 15 mins followed by substrate addition and measured after 1 hr by fluorescence assay
T1 sequence (P28062 whole entry): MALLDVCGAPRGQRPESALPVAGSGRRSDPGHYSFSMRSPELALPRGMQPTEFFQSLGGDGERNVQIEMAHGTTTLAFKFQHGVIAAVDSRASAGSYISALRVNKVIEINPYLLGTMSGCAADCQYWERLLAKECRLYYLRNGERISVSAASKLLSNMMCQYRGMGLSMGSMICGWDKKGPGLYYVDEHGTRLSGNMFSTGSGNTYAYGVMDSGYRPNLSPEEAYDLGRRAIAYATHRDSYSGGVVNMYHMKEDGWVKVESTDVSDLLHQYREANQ
Method in brief: (§1)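 Immunoproteasome derived from human PBMC, added at 1 μg/mL (pre-dilution) in 100 mM Tris-HCl pH 7.5. Compounds were diluted to a 10% DMSO solution. After 15 min preincubation at 25 °C, AMC substrate added (100 µM final) and incubated 1 h at 25 °C. Read at ex 355/em 460 nm; IC50 by sigmoidal variable-slope fitting.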

[2] = biological target: T2, Proteasome Macropain subunit MB1 (Homo sapiens, UniProt P28074); experiment: Inhibition of chymotrypsin-like activity of human 20s proteasome beta 5c subunit using suc-WLA-AMC as flurogenic substrate preincubated for 15 mins followed by substrate addition and measured after 1 hr by fluorescence assay
T2 sequence (P28074 whole entry): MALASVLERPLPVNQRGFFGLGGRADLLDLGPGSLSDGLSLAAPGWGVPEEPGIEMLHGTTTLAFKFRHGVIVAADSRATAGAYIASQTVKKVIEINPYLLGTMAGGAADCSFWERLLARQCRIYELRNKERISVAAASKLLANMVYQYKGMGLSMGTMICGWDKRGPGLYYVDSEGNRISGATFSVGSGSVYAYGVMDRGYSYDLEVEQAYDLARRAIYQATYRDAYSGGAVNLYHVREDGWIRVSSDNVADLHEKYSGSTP
Method in brief: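 Constitutive proteasome isolated from human hepatic cells, added at 40 μg/mL (pre-dilution) in 100 mM Tris-HCl pH 7.5. Compounds came from DMSO diluted in water (10% DMSO solution). Preincubated 15 min at 25 °C, then AMC substrate added (100 µM final) for 1 h at 25 °C. Fluorescence read at 355 nm excitation and 460 nm emission; IC50 from a variable-slope sigmoidal fit.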

[3] = biological target: T3, Proteasome subunit beta type-9 (Homo sapiens, UniProt P28065); experiment: Inhibition of human caspase-like activity of 20s proteasome beta 1i subunit using SUC-PAL-AMC as flurogenic substrate preincubated for 15 mins followed by substrate addition and measured after 1 hr by fluorescence assay; method in brief: as §1
T3 sequence (P28065 whole entry): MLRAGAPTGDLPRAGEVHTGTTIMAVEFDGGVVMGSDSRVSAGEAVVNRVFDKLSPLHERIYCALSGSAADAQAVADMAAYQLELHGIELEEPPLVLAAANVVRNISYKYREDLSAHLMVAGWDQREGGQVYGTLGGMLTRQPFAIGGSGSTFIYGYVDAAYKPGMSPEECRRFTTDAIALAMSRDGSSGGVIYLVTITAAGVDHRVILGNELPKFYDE

[4] = biological target: T4, Proteasome subunit beta type-10 (Homo sapiens, UniProt P40306); experiment: Inhibition of human trypsin-like activity of 20s proteasome beta 2i subunit using SUC-VGR-AMC as flurogenic substrate preincubated for 15 mins followed by substrate addition and measured after 1 hr by fluorescence assay
T4 sequence (P40306 whole entry): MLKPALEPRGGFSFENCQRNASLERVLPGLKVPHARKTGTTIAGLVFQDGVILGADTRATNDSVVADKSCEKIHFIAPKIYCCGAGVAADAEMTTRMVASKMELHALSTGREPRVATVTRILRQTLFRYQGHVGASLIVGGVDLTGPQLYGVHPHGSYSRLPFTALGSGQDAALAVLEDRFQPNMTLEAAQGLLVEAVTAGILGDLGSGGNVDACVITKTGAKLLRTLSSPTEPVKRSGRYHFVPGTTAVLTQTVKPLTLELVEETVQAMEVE
Method in brief: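 Immunoproteasome derived from human PBMC, added at 1 μg/mL (pre-dilution) in 100 mM Tris-HCl pH 7.5. Compounds were diluted to a 10% DMSO solution. After 15 min preincubation at 25 °C, AMC substrate added (100 µM final) and incubated 1 h at 25 °C.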

[5] = Selectivity ratio of IC50 for chymotrypsin-like activity of human 20s proteasome beta 5c subunit to IC50 for human proteasome subunit beta-5i chymotrypsin like activity
RPMI-8226 = experiment: Antiproliferative activity against human RPMI-8226 cells assessed as inhibition of cell proliferation after 72 hrs by MTS assay; type: functional, cell-based; details: RPMI-8226, 72 h
Method in brief: (§2)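 Cells grown in RPMI-1640 with 10% FBS and penicillin/streptomycin at 37 °C, 5% CO2. Seeded per well at 5×10³ (RPMI-8226) or 3×10⁴ (MM.1S), then exposed 72 h to graded compound concentrations or 0.2% DMSO vehicle. MTS/PMS added for 2–4 h; absorbance at 490 nm minus 690 nm. Inhibition = (Acontrol−Asample)/Acontrol; IC50 by sigmoidal variable-slope regression.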

MM1.S = experiment: Antiproliferative activity against human MM1.S cells assessed as inhibition of cell proliferation after 72 hrs by MTS assay; type: functional, cell-based; method in brief: as §2
[6] = Inhibition of 20s proteasome beta 5c subunit (unknown origin); design: species or system Homo sapiens

| Structure (SMILES) | pIC50 [1] | pIC50 [2] | pIC50 [3] | pIC50 [4] | Ratio IC50 [5] | pIC50 (RPMI-8226) | pIC50 (MM1.S) | pIC50 [6] |
| --- | --- | --- | --- | --- | --- | --- | --- | --- |
| COc1ccc(C[C@H](NC(=O)[C@@H](C)NC(=O)N2CCC[C@@H](OC)C2)C(=O)N[C@@H](Cc2ccccc2)C(=O)[C@@]2(C)CO2)cc1 | 7.52 | 6.61 | 5.37 | < 5.00 | 8.2 | 6.17 | 6.66 | – |
| COc1ccc(C[C@H](NC(=O)[C@@H](C)NC(=O)N2CC[C@H](OC)C2)C(=O)N[C@@H](Cc2ccccc2)C(=O)[C@@]2(C)CO2)cc1 | 7.60 | 6.22 | 5.24 | < 5.00 | 24.1 | 5.73 | 5.86 | – |
| COc1ccc(C[C@H](NC(=O)[C@H](C)NC(=O)CN2CCOCC2)C(=O)N[C@@H](Cc2ccccc2)C(=O)[C@@]2(C)CO2)cc1 | – | – | – | – | – | 6.17 | – | 6.37 |
| COc1ccc(C[C@H](NC(=O)[C@H](C)NC(=O)N2CCC(NC(=O)c3nccs3)CC2)C(=O)N[C@@H](CC2CCCCC2)C(=O)[C@@]2(C)CO2)cc1 | 6.89 | 6.61 | – | – | 1.9 | – | – | – |
| COc1ccc(C[C@H](NC(=O)[C@H](C)NC(=O)N2CCC(OC)C2)C(=O)N[C@@H](Cc2ccccc2)C(=O)[C@@]2(C)CO2)cc1 (stereo partly drawn) | 7.25 | 6.53 | – | – | 5.2 | – | – | – |
| COc1ccc(C[C@H](NC(=O)[C@@H](C)NC(=O)N2CC[C@@H](OC)C2)C(=O)N[C@@H](Cc2ccccc2)C(=O)[C@@]2(C)CO2)cc1 | 7.18 | 5.83 | – | – | 22.5 | – | – | – |
| COc1ccc(C[C@H](NC(=O)[C@@H](C)NC(=O)N2CCC(OC)CC2)C(=O)N[C@@H](Cc2ccccc2)C(=O)[C@@]2(C)CO2)cc1 | 7.59 | 6.19 | < 5.00 | < 5.00 | 24.9 | 5.72 | 5.75 | – |
| C[C@@H](NC(=O)N1CCC(NC(=O)c2nccs2)CC1)C(=O)N[C@@H](Cc1c[nH]c2ccccc12)C(=O)N[C@@H](CC1CCCCC1)C(=O)[C@@]1(C)CO1 | 6.14 | 5.97 | – | – | 1.5 | – | – | – |
| COc1ccc(C[C@H](NC(=O)[C@H](C)NC(=O)N2CCC(OC)CC2)C(=O)N[C@@H](Cc2ccccc2)C(=O)[C@@]2(C)CO2)cc1 | 7.72 | 7.13 | – | – | 3.9 | – | – | – |
| C[C@H](NC(=O)N1CCC(NC(=O)c2nccs2)CC1)C(=O)N[C@@H](Cc1c[nH]c2ccccc12)C(=O)N[C@@H](Cc1ccccc1)C(=O)[C@@]1(C)CO1 | 7.68 | 7.59 | 6.81 | < 5.00 | 1.2 | 6.96 | 6.96 | – |
| COc1ccc(C[C@H](NC(=O)[C@@H](C)NC(=O)n2c3ccccc3c3ccccc32)C(=O)N[C@@H](Cc2ccccc2)C(=O)[C@@]2(C)CO2)cc1 | 7.42 | 7.14 | – | – | 1.9 | – | – | – |
| COc1ccc(C[C@H](NC(=O)[C@@H](C)NC(=O)N2CCCC2)C(=O)N[C@@H](Cc2ccccc2)C(=O)[C@@]2(C)CO2)cc1 | 7.20 | 5.88 | – | – | 21.2 | – | – | – |
| C[C@H](NC(=O)N1CCC(NC(=O)c2nccs2)CC1)C(=O)N[C@@H](Cc1c[nH]c2ccccc12)C(=O)N[C@@H](CC1CCCCC1)C(=O)[C@@]1(C)CO1 | 6.61 | 6.66 | – | – | 0.9 | – | – | – |
| COc1ccc(C[C@H](NC(=O)[C@@H](C)NC(=O)N2CCC[C@H](OC)C2)C(=O)N[C@@H](Cc2ccccc2)C(=O)[C@@]2(C)CO2)cc1 | 7.42 | 6.79 | – | – | 4.3 | – | – | – |
| COc1ccc(C[C@H](NC(=O)[C@@H](C)NC(=O)N2CCC(NC(=O)c3nccs3)CC2)C(=O)N[C@@H](CC2CCCCC2)C(=O)[C@@]2(C)CO2)cc1 | 6.14 | 5.57 | – | – | 3.8 | – | – | – |
| COc1ccc(C[C@H](NC(=O)[C@@H](C)NC(=O)N2CCC(OC)C2)C(=O)N[C@@H](Cc2ccccc2)C(=O)[C@@]2(C)CO2)cc1 (stereo partly drawn) | 7.35 | 5.96 | – | – | 24.8 | – | – | – |
| COc1ccc(C[C@H](NC(=O)[C@@H](C)NC(=O)N2CCc3ccccc3C2)C(=O)N[C@@H](Cc2ccccc2)C(=O)[C@@]2(C)CO2)cc1 | 7.09 | 6.02 | – | – | 11.9 | – | – | – |
| COc1ccc(C[C@H](NC(=O)[C@H](C)NC(=O)N2CCc3ccccc3C2)C(=O)N[C@@H](Cc2ccccc2)C(=O)[C@@]2(C)CO2)cc1 | 7.42 | 7.16 | – | – | 1.8 | – | – | – |
| COc1ccc(C[C@H](NC(=O)[C@H](C)NC(=O)N2CCCC2)C(=O)N[C@@H](Cc2ccccc2)C(=O)[C@@]2(C)CO2)cc1 | 6.61 | 6.30 | – | – | 2 | – | – | – |
| COc1ccc(C[C@H](NC(=O)[C@H](C)NC(=O)n2c3ccccc3c3ccccc32)C(=O)N[C@@H](Cc2ccccc2)C(=O)[C@@]2(C)CO2)cc1 | 7.21 | 7.45 | – | – | 0.6 | – | – | – |
| C[C@@H](NC(=O)N1CCC(NC(=O)c2nccs2)CC1)C(=O)N[C@@H](Cc1c[nH]c2ccccc12)C(=O)N[C@@H](Cc1ccccc1)C(=O)[C@@]1(C)CO1 | 6.49 | 6.33 | – | – | 1.5 | – | – | – |
